The values that follow come from ChEMBL document CHEMBL1151210, “Antioxidative constituents from the leaves of Hypericum styphelioides” (J Nat Prod, 2004).

A short description of assay [1]: Antioxidant activity assessed as trolox equivalent of ABTS radical scavenging activity by spectrophotometry. The format is functional. The method, boiled down:
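ABTS radical monocation, preformed, scavenging read spectrophotometrically. Samples were diluted in MeOH to 0.3, 0.5, 1.0, 1.5 and 2.0 mM. 10 µL of sample or Trolox standard was added to 1.0 mL diluted ABTS, with MeOH as control. % inhibition of A734 vs control was taken 1 min after mixing, in triplicate. Value = Trolox concentration matching the inhibition of 1 mM compound.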

Assay [2] can be described thus: Antioxidant activity assessed as trolox equivalent of free radical scavenging activity by chemiluminescence assay. The assay is classed as functional. The method, boiled down: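 Measures inhibition of p-iodophenol-enhanced chemiluminescence from a horseradish peroxidase/perborate/luminol system. Signal reagent was made by dissolving tablets (luminol, p-iodophenol enhancer, perborate oxidant) in assay buffer. Trolox served as reference antioxidant, and activity is expressed in Trolox-equivalent mM.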

As for `C[C@@H]1O[C@@H](OC[C@H]2O[C@@H](Oc3c(-c4ccc(O)c(O)c4)oc4cc(O)cc(O)c4c3=O)[C@H](O)[C@@H](O)[C@@H]2O)[C@H](O)[C@H](O)[C@H]1O`, the Activity in assay [1] was found to be 2.78 mM; in assay [2], 2.54 mM.

For `C=C(C)[C@H]1C[C@H](c2c(O)cc3oc4c(O)c(O)ccc4c(=O)c3c2O)C(C)(C)C1`, the Activity in assay [1] was determined as 2.75 mM; in assay [2], 1.78 mM.

For `O=C(c1ccccc1)c1cc(O)c([C@@H]2O[C@H](CO)[C@@H](O)[C@H](O)[C@H]2O)c(O)c1`, the Activity in assay [1] was 1.93 mM; in assay [2] it was 1.24 mM.

As to `CC(C)=CCC/C(C)=C/Cc1c(O)cc(O)c(C(=O)CC(C)C)c1O`, the Activity in assay [1] came out at 1.1 mM; in assay [2] it was 0.96 mM.

In the case of `O=c1c(O)c(-c2ccc(O)c(O)c2)oc2cc(O)cc(O)c12`, the results for the Activity in assay [1] and in assay [2] were 3.33 mM and 3.09 mM, respectively.

Take `C=C(C)[C@H]1C[C@H](c2c(O)cc3oc4c(O)cccc4c(=O)c3c2O)C(C)(C)C1`: the values for the Activity in assay [1] and in assay [2] were 2.92 mM and 1.94 mM, respectively.
